Common to all, as to type: functional
The subject of one assay is Bacillus anthracis. Kind of assay: Antimicrobial activity against Bacillus anthracis 34F2 Sterne after 24 hrs by double dilution method.
The test system of the next assay is Haemophilus influenzae. Kind of assay: Antimicrobial activity against Haemophilus influenzae ATCC 51907 after 24 hrs by double dilution method. The method, boiled down:
(§1)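 Double (2-fold) dilution series added to inoculum at OD600 0.1, giving final 256 to 2 μg/mL. H. influenzae was scraped from agar into supplemented BHI medium. Other strains were diluted from an overnight LB culture (37 °C, 200 rpm) into LB. Plates were covered and shaken at 200 rpm, 37 °C, for 24 h before MIC was read. At least two runs in triplicate.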

Another assay has as its system Escherichia coli. Kind of assay: Antimicrobial activity against Escherichia coli K-12 MG1655 after 24 hrs by double dilution method. An outline of the steps:
as §1

Another assay relates to Bacillus cereus. Kind of assay: Antimicrobial activity against Bacillus cereus ATCC 11778 after 24 hrs by double dilution method. The method, boiled down:
as §1

Assay [1] concerns Staphylococcus aureus. Kind of assay: Antimicrobial activity against Staphylococcus aureus RN4220 after 24 hrs by double dilution method. An outline of the steps: as §1
In another assay the test system is Bacillus subtilis. Kind of assay: Antimicrobial activity against Bacillus subtilis 168 after 24 hrs by double dilution method. An outline of the steps:
as §1

Assay [2] has as its system Staphylococcus aureus. Kind of assay: Bactericidal activity against Staphylococcus aureus RN4220 8 to 16 ug/ml at after 4 to 24 hrs by time kill assay. An outline of the steps: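 Time-kill: 5 mL S. aureus cultures at OD600 0.1 were treated with compound (final 8 to 16 μg/mL) or DMSO. 100 μL was sampled at 0, 4 and 24 h, serially diluted 10-fold in sterile PBS, and 2 μL spotted on LB agar to count CFUs.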

≈ marks a conversion by molar mass, not a printed value. Calls of active or inactive are those of the source. The calls are words filed in the database; no cut-off is given here.

Turning to `CC(C)SCC(=O)NCC(=O)NCc1ccccc1`, the MIC is greater than 128 µg/mL in the assay with Bacillus anthracis; greater than 128 µg/mL with Haemophilus influenzae (ATCC 51907, 24 h); greater than 128 µg/mL in the assay with Escherichia coli (K-12 MG1655, 24 h); greater than 128 µg/mL against Bacillus cereus (ATCC 11778, 24 h); greater than 128 µg/mL with Staphylococcus aureus [1] (RN4220, 24 h); greater than 128 µg/mL against Bacillus subtilis (subsp. subtilis str. 168, 24 h).
As for `O=Cc1ccc(Br)cc1`, the MIC result in the assay on Bacillus anthracis, in the assay on Haemophilus influenzae, in the assay with Escherichia coli, in the assay with Bacillus cereus, with Staphylococcus aureus [1] and in the assay with Bacillus subtilis (subsp. subtilis str. 168) was “inactive” in each case.
Consider `N=C(N)NCCCC[C@H](O)CC(=O)N[C@@H](O)C(=O)NCCCCNCCCN`, for which the MIC against Bacillus anthracis was found to be 12.5 µg/mL (≈ 31 µM); against Escherichia coli (K-12 MG1655, 24 h), 50 µg/mL (≈ 124 µM); against Bacillus cereus (ATCC 11778, 24 h), 50 µg/mL (≈ 124 µM); against Staphylococcus aureus [1] (RN4220, 24 h), 6.25 µg/mL (≈ 15.5 µM); against Bacillus subtilis (subsp. subtilis str. 168, 24 h), 6.25 µg/mL (≈ 15.5 µM).
With `N#Cc1ccc(C(=O)N(CCCc2ccccc2)CC(=O)N2CCNCC2)cc1`, the MIC in the assay on Bacillus anthracis is greater than 128 µg/mL; with Haemophilus influenzae (ATCC 51907, 24 h) it was greater than 128 µg/mL; in the assay with Escherichia coli (K-12 MG1655, 24 h), greater than 128 µg/mL; against Bacillus cereus (ATCC 11778, 24 h) it was greater than 128 µg/mL; with Staphylococcus aureus [1] (RN4220, 24 h), greater than 128 µg/mL; against Bacillus subtilis (subsp. subtilis str. 168, 24 h) it was greater than 128 µg/mL.
Turning to `CC(C)C1CCC(C(=O)NCC(=O)NCc2ccccc2)CC1` (stereo not drawn), the MIC with Bacillus anthracis is greater than 128 µg/mL; with Haemophilus influenzae (ATCC 51907, 24 h), greater than 128 µg/mL; with Escherichia coli (K-12 MG1655, 24 h), greater than 128 µg/mL; in the assay on Bacillus cereus (ATCC 11778, 24 h), greater than 128 µg/mL; in the assay with Staphylococcus aureus [1] (RN4220, 24 h), greater than 128 µg/mL; against Bacillus subtilis (subsp. subtilis str. 168, 24 h), greater than 128 µg/mL.
Consider `CN(C)[C@@H]1C(O)=C(C(N)=O)C(=O)[C@@]2(O)C(O)=C3C(=O)c4c(O)cccc4[C@@](C)(O)[C@H]3C[C@@H]12` [TETRACYCLINE], for which the MIC was less than 2 µg/mL with Bacillus anthracis; less than 2 µg/mL against Haemophilus influenzae (ATCC 51907, 24 h); less than 2 µg/mL against Escherichia coli (K-12 MG1655, 24 h); less than 2 µg/mL in the assay with Bacillus cereus (ATCC 11778, 24 h); less than 2 µg/mL against Staphylococcus aureus [1] (RN4220, 24 h); less than 2 µg/mL against Bacillus subtilis (subsp. subtilis str. 168, 24 h).
Take `O=C(O)CCS`: the MIC result in the assay on Bacillus anthracis, with Haemophilus influenzae, in the assay with Escherichia coli, in the assay with Bacillus cereus, in the assay with Staphylococcus aureus [1] and in the assay on Bacillus subtilis (subsp. subtilis str. 168) was “inactive” throughout.
Consider `NCCCCNC(=O)C(c1ccc(Br)cc1)N(Cc1ccccc1)C(=O)CCS` (stereo not drawn), for which the Activity entry with Bacillus anthracis was “Dose-dependent effect”; in the assay with Staphylococcus aureus [2], greater than 3 log10CFU; in the assay on Haemophilus influenzae it was “Dose-dependent effect”; in the assay with Escherichia coli it was “Dose-dependent effect”; in the assay on Bacillus cereus, “Dose-dependent effect”; with Staphylococcus aureus [1] it was “Dose-dependent effect”. Further, the Activity result with Bacillus subtilis (subsp. subtilis str. 168) was “Dose-dependent effect”. Further, the MIC with Bacillus anthracis was found to be 4 µg/mL (≈ 8.36 µM); against Haemophilus influenzae (ATCC 51907, 24 h), 16 µg/mL (≈ 33.4 µM); against Escherichia coli (K-12 MG1655, 24 h), 32 µg/mL (≈ 66.9 µM); in the assay on Bacillus cereus (ATCC 11778, 24 h), 8 µg/mL (≈ 16.7 µM); against Staphylococcus aureus [1] (RN4220, 24 h), 8 µg/mL (≈ 16.7 µM); against Bacillus subtilis (subsp. subtilis str. 168, 24 h), 4 µg/mL (≈ 8.36 µM).
As to `NCCCCNCCCN`, the MIC entry in the assay with Bacillus anthracis, in the assay on Haemophilus influenzae, in the assay with Escherichia coli, with Bacillus cereus, in the assay on Staphylococcus aureus [1] and with Bacillus subtilis (subsp. subtilis str. 168) was “inactive” throughout.
Regarding `CCC(C)C(=O)NCC(=O)N1CCN(Cc2ccccc2)CC1` (stereo not drawn), the MIC was greater than 128 µg/mL with Bacillus anthracis; greater than 128 µg/mL with Haemophilus influenzae (ATCC 51907, 24 h); greater than 128 µg/mL in the assay on Escherichia coli (K-12 MG1655, 24 h); greater than 128 µg/mL in the assay on Bacillus cereus (ATCC 11778, 24 h); greater than 128 µg/mL in the assay with Staphylococcus aureus [1] (RN4220, 24 h); greater than 128 µg/mL with Bacillus subtilis (subsp. subtilis str. 168, 24 h).
With `CCCC(=O)N(Cc1ccccc1)C(C(=O)NCCCCN)c1ccc(Br)cc1` (stereo not drawn), the MIC with Bacillus anthracis was determined as 32 µg/mL (≈ 69.5 µM); against Haemophilus influenzae (ATCC 51907, 24 h), 64 µg/mL (≈ 139 µM); in the assay on Escherichia coli (K-12 MG1655, 24 h), 256 µg/mL (≈ 556 µM); in the assay with Bacillus cereus (ATCC 11778, 24 h), 32 µg/mL (≈ 69.5 µM); against Staphylococcus aureus [1] (RN4220, 24 h) it was 32 µg/mL (≈ 69.5 µM); in the assay on Bacillus subtilis (subsp. subtilis str. 168, 24 h), 16 µg/mL (≈ 34.8 µM).
As for `NCc1ccccc1`, the MIC result with Bacillus anthracis, in the assay on Haemophilus influenzae, in the assay with Escherichia coli, in the assay on Bacillus cereus, with Staphylococcus aureus [1] and with Bacillus subtilis (subsp. subtilis str. 168) was “inactive” throughout.

The record behind these values is ChEMBL document CHEMBL3751709, “Concise Synthesis of Spergualin-Inspired Molecules With Broad-Spectrum Antibiotic Activity” (2015).
